Consider 9 molecules from ChEMBL document CHEMBL1133252 (Bioorg Med Chem Lett, 2000).

Experiment [1] has as its system HT-29. The experiment is described as follows: Inhibitory activity against colon tumor cell line HT-29 after 72 hr continuous exposure to compound. It is filed as functional, cell-based. To be noted: Homo sapiens, HT-29, 72 h. Put shortly: (§1)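 Log-phase cells were plated in triplicate at 2500–3500 cells/well, and the compound was added 24 h later for 72 h continuous exposure. […] Media: A2780/143B DMEM+5% FBS; HT29 DMEM+10% FBS; HCT116 RPMI+10% FBS; ADDP (cisplatin-resistant A2780) RPMI+5% FBS.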

The subject of experiment [2] is 143B. The experiment is described as follows: Inhibitory activity against tumor osteosarcoma cell line 143B after 72 hr continuous exposure to compound. It is filed as functional, cell-based. To be noted: Homo sapiens. Put shortly:
as §1

The subject of experiment [3] is HCT-116. The experiment is described as follows: Inhibitory activity against colon tumor cell line HCT116 after 72 hr continuous exposure to compound. The format is functional, cell-based. To be noted: Homo sapiens, HCT-116, 72 h. Put shortly: as §1
Experiment [4] deals with Serine/threonine-protein phosphatase 2A catalytic subunit (Gallus gallus). The experiment is described as follows: Inhibitory activity against partially purified (chicken skeletal muscle) Protein phosphatase 2A.
Experiment [5] concerns A2780. The experiment is described as follows: Inhibitory activity against ovarian tumor cell line A2780 after 72 hr continuous exposure to compound. The format is functional, cell-based. To be noted: Homo sapiens, A2780, 72 h. Put shortly: as §1
In experiment [6] the test system is ADDP cell line. Description: Inhibitory activity against ovarian tumor cell line ADDP after 72 hr continuous exposure to compound. To be noted: Homo sapiens. The format is functional, cell-based. Put shortly:
as §1

Experiment [7] deals with Serine/threonine-protein phosphatase 2A catalytic subunit alpha isoform (Homo sapiens) (UniProt P67775). Description: The compound was tested for the selectivity against protein phosphatases 2A.
Chain of Serine/threonine-protein phosphatase 2A catalytic subunit alpha isoform (Homo sapiens) (P67775 whole entry, canonical isoform): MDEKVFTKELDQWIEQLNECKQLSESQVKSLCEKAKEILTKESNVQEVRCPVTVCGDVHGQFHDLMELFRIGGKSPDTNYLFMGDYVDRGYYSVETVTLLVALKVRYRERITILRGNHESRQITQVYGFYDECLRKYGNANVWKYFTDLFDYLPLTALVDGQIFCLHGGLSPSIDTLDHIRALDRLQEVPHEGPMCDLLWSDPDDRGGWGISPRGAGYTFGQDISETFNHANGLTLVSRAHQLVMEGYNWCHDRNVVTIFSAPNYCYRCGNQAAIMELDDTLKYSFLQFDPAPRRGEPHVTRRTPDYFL
Experiment [8] deals with T1, DNA topoisomerase 2 (Drosophila melanogaster, UniProt P15348).
T1 sequence (P15348 whole entry): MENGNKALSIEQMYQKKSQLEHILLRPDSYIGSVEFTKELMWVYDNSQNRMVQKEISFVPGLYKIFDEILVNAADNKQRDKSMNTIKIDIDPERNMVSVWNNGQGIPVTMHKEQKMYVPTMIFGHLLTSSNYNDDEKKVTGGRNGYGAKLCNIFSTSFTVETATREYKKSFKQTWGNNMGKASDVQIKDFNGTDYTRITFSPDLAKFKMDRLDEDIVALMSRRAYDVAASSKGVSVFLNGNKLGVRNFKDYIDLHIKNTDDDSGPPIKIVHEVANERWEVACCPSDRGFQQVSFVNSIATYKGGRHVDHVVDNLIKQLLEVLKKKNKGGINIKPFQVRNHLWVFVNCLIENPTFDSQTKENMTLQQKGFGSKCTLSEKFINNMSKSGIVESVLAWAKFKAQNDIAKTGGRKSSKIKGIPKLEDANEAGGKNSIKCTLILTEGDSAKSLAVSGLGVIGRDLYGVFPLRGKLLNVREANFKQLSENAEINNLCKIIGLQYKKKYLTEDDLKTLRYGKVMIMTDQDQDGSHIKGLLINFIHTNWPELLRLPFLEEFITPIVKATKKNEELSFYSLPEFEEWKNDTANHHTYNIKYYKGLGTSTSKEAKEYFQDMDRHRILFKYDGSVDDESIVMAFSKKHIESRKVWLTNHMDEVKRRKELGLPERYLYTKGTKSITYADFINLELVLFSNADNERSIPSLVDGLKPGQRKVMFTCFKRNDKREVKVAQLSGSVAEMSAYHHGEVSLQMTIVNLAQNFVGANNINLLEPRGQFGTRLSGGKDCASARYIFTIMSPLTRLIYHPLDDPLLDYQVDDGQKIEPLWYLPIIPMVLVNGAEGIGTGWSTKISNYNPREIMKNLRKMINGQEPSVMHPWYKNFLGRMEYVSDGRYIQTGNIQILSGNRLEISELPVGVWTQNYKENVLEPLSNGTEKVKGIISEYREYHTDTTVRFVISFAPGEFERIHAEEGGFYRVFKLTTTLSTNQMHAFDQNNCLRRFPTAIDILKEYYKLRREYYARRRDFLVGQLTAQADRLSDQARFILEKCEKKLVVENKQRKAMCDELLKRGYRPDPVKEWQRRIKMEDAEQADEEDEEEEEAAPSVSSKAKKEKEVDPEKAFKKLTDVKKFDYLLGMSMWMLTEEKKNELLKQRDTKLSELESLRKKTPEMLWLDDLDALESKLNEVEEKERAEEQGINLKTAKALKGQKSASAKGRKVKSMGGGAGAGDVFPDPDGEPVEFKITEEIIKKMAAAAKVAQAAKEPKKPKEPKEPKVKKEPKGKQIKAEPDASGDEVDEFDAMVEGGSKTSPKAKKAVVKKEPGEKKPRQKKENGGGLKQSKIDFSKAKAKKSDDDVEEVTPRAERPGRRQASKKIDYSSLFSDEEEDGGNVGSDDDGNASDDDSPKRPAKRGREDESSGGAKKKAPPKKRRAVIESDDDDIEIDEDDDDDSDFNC
The experiment is described as follows: Inhibition of topoisomerase IIin vitro through a novel, non-DNA-strandcleaving mechanism.

The subject of experiment [9] is L1210. Description: Inhibitory activity against L1210 leukemia cells. To be noted: Mus musculus. It is filed as functional, cell-based.

The IC50 is the concentration at which inhibition is half-maximal. On to `COC1OC(=O)[C@H]2[C@@H]1[C@@H]1CC[C@H]2O1` (some centres undefined), for which the 50% inhibitory concentration (IC50) in [1] is 28 µM; in [2], above 1000 µM; in experiment [3], 143 µM; in experiment [4], above 1000 µM; in [5] it was 538 µM; in experiment [6], 323 µM.
For the molecule `CCCOC1OC(=O)[C@H]2[C@@H]1[C@@H]1CC[C@H]2O1` (some centres undefined), the IC50 in [1] was 41 µM; in experiment [2], above 1000 µM; in experiment [3], 195 µM; in experiment [5], 375 µM; in experiment [6], 535 µM.
Taken in the same sequence, the figures for `CCOC1OC(=O)[C@H]2[C@@H]1[C@@H]1CC[C@H]2O1` (some centres undefined) were 26 µM, 103 µM, 80 µM, 100 µM and 107 µM.
Taken in the same sequence, the figures for `O=C1OC(=O)[C@H]2[C@@H]1[C@@H]1CC[C@H]2O1` were 33 µM, 43 µM, 24 µM, 50 µM and 47 µM.
Taken in the same sequence, the figures for `COC(=O)C1C(C(=O)O)[C@@H]2CC[C@H]1O2` (single isomer, unassigned) were 105 µM, 118 µM, 76 µM, 100 µM and 180 µM.
Regarding `CCCOC(=O)C1C(C(=O)O)[C@@H]2CC[C@H]1O2` (single isomer, unassigned), the IC50 stood at 15 µM in experiment [1], 75 µM in experiment [3] and 315 µM in experiment [6].
`CCOC(=O)C1C(C(=O)O)[C@@H]2CC[C@H]1O2` (single isomer, unassigned): in experiment [7], the Selectivity was 6.6. The IC50 came to 243 µM in experiment [1]; 437 µM in experiment [2]; 266 µM in experiment [3]; 0.45 µM in experiment [4]; 185 µM in experiment [5]; 330 µM in [6].
As to `C[C@@]12C(=O)OC(=O)[C@]1(C)[C@H]1CC[C@@H]2O1` [CANTHARIDIN], the IC50 in [1] is 6.4 µM; in [2], 10 µM; in [3], 9 µM; in experiment [5], 10 µM; in experiment [6] it was 11 µM.
Consider `C[C@@](O)(/C=C/[C@H]1CC=CC(=O)O1)[C@@H](C[C@@H](O)\C=C/C=C\C=C\CO)OP(=O)(O)O` [FOSTRIECIN], for which the half-inhibitory concentration (IC50) in [8] came out at 40 µM; in experiment [4], 0.0034 µM; in [9] it was 0.46 µM.
